Experimental data published in ChEMBL document CHEMBL1159115, “Piperidine-derived gamma-secretase modulators” (Bioorg Med Chem Lett, 2010).

How the values were obtained:
[1] = Inhibition of gamma-secretase expressed in african green monkey CV1 cells coexpressing Gal4 DNA-binding/transactivation domain assessed as inhibition of notch processing by luciferase reporter assay; format: cell-based; conditions: CV-1
CV-1 = assay: Inhibition of gamma-secretase expressed in african green monkey CV1 cells coexpressing Gal4 DNA-binding/transactivation domain assessed as inhibition of notch processing by luciferase reporter assay at 20 uM; format: cell-based
[2] = molecular target: T1, Gamma-secretase (Homo sapiens) (UniProt Q96BI3+Q9NZ42+Q8WW43+P49768+Q92542+P49810); assay: (§1) Inhibition of gamma-secretase in human SHSY5Y cells expressing human recombinant APP assessed as decrease in Abeta42 level after 24 hrs by DELFIA; format: cell-based; conditions: SH-SY5Y
Gamma-secretase [3] = assay: as §1; format: cell-based; conditions: sh-sy5y
[4] = molecular target: T1, Gamma-secretase (Homo sapiens); assay: (§2) Inhibition of gamma-secretase in human SHSY5Y cells expressing human recombinant APP assessed as increase in Abeta38 level after 24 hrs by DELFIA; format: cell-based; conditions: SH-SY5Y
Gamma-secretase [5] = assay: as §2; format: cell-based; conditions: sh-sy5y
Gamma-secretase [6] = assay: Inhibition of gamma-secretase in human SHSY5Y cells expressing human recombinant APP assessed as effect on Abeta40 level after 24 hrs by DELFIA; format: cell-based; conditions: sh-sy5y
SH-SY5Y = assay: Cytotoxicity against human SH-SY5Y cells after 24 hrs by WST1 assay; format: cell-based
Gamma-secretase [7] = assay: Inhibition of gamma-secretase in human SHSY5Y cells expressing human recombinant APP assessed as decrease in total Abeta level after 24 hrs by DELFIA; format: cell-based; conditions: sh-sy5y
Gamma-secretase [8] = assay: Inhibition of gamma-secretase in human SHSY5Y cells expressing human recombinant APP assessed as amyloid beta40 formation by ELISA; format: cell-based; conditions: sh-sy5y; in the assay text read “amyloid beta42 formation” for “amyloid beta40 formation”
How it was run: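 SH-SY5Y cells overexpressing human APP Swedish variant exposed to compound for 48 h; Aβ40 (and Aβ42) in the cell medium quantified by ELISA, either Meso Scale Discovery or AlphaLISA format. Compounds also cross-screened for inhibition of Notch processing.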

Gamma-secretase [9] = assay: Inhibition of gamma-secretase in human SHSY5Y cells expressing human recombinant APP assessed as amyloid beta42 formation by ELISA; format: cell-based; conditions: sh-sy5y; in the assay text read “amyloid beta40 formation” for “amyloid beta42 formation”
How it was run: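 SH-SY5Y cells overexpressing human APP Swedish variant were incubated with compound for 48 h. Secreted Aβ42 and Aβ40 were measured by immunoassay (MSD electrochemiluminescence or AlphaLISA).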

[10] = Clearance in rat blood at 1 mg/kg, iv and 2 mg/kg, po; format: ADME, organism-based
How it was run: (§3)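 Rat PK: iv 1 mg/kg paired with oral 3 mg/kg or 2 mg/kg; values are the mean from three animals. Oral bioavailability was measured with the sodium salt in 1% methylcellulose vehicle.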

[11] = Volume of distribution at steady state in rat at 1 mg/kg, iv and 2 mg/kg, po; format: ADME, organism-based; conditions: in vivo, read-out: Vdss; how it was run: as §3
[12] = Half life in rat at 1 mg/kg, iv and 2 mg/kg, po; format: ADME, organism-based; conditions: in vivo; how it was run: as §3
[13] = Oral bioavailability in rat at 2 mg/kg; format: ADME, organism-based; conditions: in vivo; how it was run: as §3
[14] = Clearance in dog blood at 1 mg/kg, iv and 1 mg/kg, po; format: ADME, organism-based, Canis lupus familiaris
How it was run: (§4)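 Dog PK: iv and oral doses each 1 mg/kg; data from a single animal. Oral bioavailability was measured with the sodium salt in 1% methylcellulose vehicle.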

[15] = Volume of distribution at steady state in dog at 1 mg/kg, iv and 1 mg/kg, po; format: ADME, organism-based, Canis lupus familiaris; conditions: in vivo, read-out: Vdss; how it was run: as §4
[16] = Half life in dog at 1 mg/kg, iv and 1 mg/kg, po; format: ADME, organism-based, Canis lupus familiaris; conditions: in vivo; how it was run: as §4
[17] = Oral bioavailability in dog at 1 mg/kg; format: ADME, organism-based, Canis lupus familiaris; conditions: in vivo; how it was run: as §4
[18] = molecular target: T1, Gamma-secretase (Homo sapiens); assay: Inhibition of gamma-secretase in human SHSY5Y cells expressing human recombinant APP assessed as amyloid beta40 formation at 20 uM by ELISA; conditions: SH-SY5Y
[19] = Clearance in mouse blood at 3 mg/kg, iv and 10 mg/kg, po; format: ADME, organism-based
How it was run: (§5)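 Mouse PK: single iv dose of 3 mg/kg and oral dose of 10 mg/kg; data are the mean from three animals.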

[20] = Volume of distribution at steady state in mouse at 3 mg/kg, iv and 10 mg/kg, po; format: ADME, organism-based; conditions: in vivo, read-out: Vdss; how it was run: as §5
[21] = Half life in mouse at 3 mg/kg, iv and 10 mg/kg, po; format: ADME, organism-based; conditions: in vivo; how it was run: as §5
[22] = Oral bioavailability in mouse at 10 mg/kg; format: ADME, organism-based; conditions: in vivo; how it was run: as §5
[23] = Clearance in rat blood at 1 mg/kg, iv and 3 mg/kg, po; format: ADME, organism-based; how it was run: as §3
[24] = Volume of distribution at steady state in rat at 1 mg/kg, iv and 3 mg/kg, po; format: ADME, organism-based; conditions: in vivo, read-out: Vdss; how it was run: as §3
[25] = Half life in rat at 1 mg/kg, iv and 3 mg/kg, po; format: ADME, organism-based; conditions: in vivo; how it was run: as §3
[26] = Oral bioavailability in rat at 3 mg/kg; format: ADME, organism-based; conditions: in vivo; how it was run: as §3
[27] = Drug level in mouse blood at 5 mg/kg, po after 2 hrs; format: ADME, organism-based; parameters: dose 5 mg/kg, route oral; conditions: read-out: Drug uptake
How it was run: (§6)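 Mice dosed orally at 5 mg/kg in 1% (w/v) aqueous methylcellulose. Blood and brain sampled 2 h post-dose; brain:blood ratio derived from these levels; mean of three mice.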

[28] = Drug level in mouse brain at 5 mg/kg, po after 2 hrs; format: ADME, organism-based; parameters: dose 5 mg/kg, route oral; conditions: read-out: Drug uptake; how it was run: as §6

SMILES | IC50 [1] | Activity [2] | pIC50 (Gamma-secretase [3]) | Activity [4] | pEC50 (Gamma-secretase [5]) | pIC50 (Gamma-secretase [6]) | pIC50 (Gamma-secretase [7]) | pIC50 (Gamma-secretase [8]) | pIC50 (Gamma-secretase [9]) | inhibition [18] | inhibition (CV-1) | IC50 (SH-SY5Y) | also measured
CCCC[C@H](c1ccc(C(F)(F)F)nc1)N1CC[C@@H](CC(=O)[O-])C[C@H]1c1ccc(C(F)(F)F)cc1.[Na+] | > 20 µM | Dose-dependent effect | 6 | Dose-dependent effect | 5.5 | 4.4 | < 4 | 6.2 | 4.8 | – | 33% | > 100 µM | –
O=C(O)Cc1ccc(-c2ccc(C(F)(F)F)cc2)c(-c2ccc(C(F)(F)F)cc2)c1 | > 20 µM | Dose-dependent effect | 5.7 | Dose-dependent effect | 5.1 | < 4 | < 4 | 5.7 | < 4.7 | 13% | 23% | > 100 µM | –
CC(C)[C@H](c1ccc(C(F)(F)F)nc1)N1CC[C@@H](CC(=O)[O-])C[C@H]1c1ccc(C(F)(F)F)cc1.[Na+] | > 20 µM | Dose-dependent effect | 6 | Dose-dependent effect | 5 | < 4 | < 4 | 5.4 | < 4.7 | 24% | 21% | > 100 µM | –
CC(C)CC[C@H](c1ccc(C(F)(F)F)nc1)N1CC[C@@H](CC(=O)[O-])C[C@H]1c1ccc(C(F)(F)F)cc1.[Na+] | > 20 µM | Dose-dependent effect | 6 | Dose-dependent effect | 6.3 | 4.4 | 4 | 6.5 | 5.2 | – | 24% | 100 µM | clearance [19]: 4 mL/min/kg; Vd [20]: 1.4 L/kg; half-life [21]: 4.3 h; bioavailability [22]: > 100%; clearance [23]: 4 mL/min/kg; Vd [24]: 2.3 L/kg; half-life [25]: 6.6 h; bioavailability [26]: > 100%; clearance [14]: 3 mL/min/kg; Vd [15]: 1.1 L/kg; half-life [16]: 5.2 h; bioavailability [17]: 72%; concentration at 2 h [27]: 5.6 µM; concentration at 2 h [28]: 4.2 µM
CCC[C@@H](C(=O)O)c1cc(OCc2ccccc2)cc(-c2ccc(C(F)(F)F)cc2)c1 | > 20 µM | Dose-dependent effect | 5.8 | Dose-dependent effect | 5.9 | < 4 | < 4 | – | <= 4.8 | 32% | 20% | > 100 µM | IC50 (Gamma-secretase [8]): 3.98 µM

The next lines start with results.

IC50 [1] | Activity [2] | pIC50 (Gamma-secretase [3]) | Activity [4] | pEC50 (Gamma-secretase [5]) | pIC50 (Gamma-secretase [6]) | pIC50 (Gamma-secretase [7]) | pIC50 (Gamma-secretase [8]) | pIC50 (Gamma-secretase [9]) | inhibition [18] | SMILES | inhibition (CV-1) | IC50 (SH-SY5Y) | also measured
> 20 µM | Dose-dependent effect | 6 | Dose-dependent effect | 5 | < 4 | < 4 | 5.1 | 4.3 | – | O=C([O-])C[C@@H]1CCN([C@@H](c2ccc(C(F)(F)F)nc2)C2CC2)[C@H](c2ccc(C(F)(F)F)cc2)C1.[Na+] | 23% | > 100 µM | –
25.1 µM | – | – | – | – | – | – | 6.1 | < 4.7 | 17% | CC(C)CC[C@H](c1ncc(C(F)(F)F)cn1)N1CC[C@@H](CC(=O)[O-])C[C@H]1c1ccc(C(F)(F)F)cc1.[Na+] | – | – | clearance [10]: 9 mL/min/kg; Vd [11]: 3 L/kg; half-life [12]: 3 h; bioavailability [13]: 95%; clearance [14]: 5 mL/min/kg; Vd [15]: 1.2 L/kg; half-life [16]: 3.1 h; bioavailability [17]: > 100%
0.316 µM | Dose-dependent effect | 6.9 | Dose-dependent effect | 6.9 | 6.7 | 7 | 7.4 | 7.4 | – | CC(C)[C@H](O)C(=O)N[C@@H](C)C(=O)N[C@@H]1C(=O)N(C)CCc2ccccc21 [SEMAGACESTAT] | – | > 100 µM | –
5.01 µM | Dose-dependent effect | 6 | Dose-dependent effect | 6.3 | 4.6 | 4 | 6.3 | 4.8 | – | CCCCCC[C@H](c1ccc(C(F)(F)F)nc1)N1CC[C@@H](CC(=O)[O-])C[C@H]1c1ccc(C(F)(F)F)cc1.[Na+] | – | > 100 µM | –
